# From ChEMBL document CHEMBL1759862, “Tricyclic compounds containing nonenolizable cyano enones. A novel class of highly potent anti-inflammatory and cytoprotective agents” (J Med Chem, 2011)
# The source made the active and inactive calls. The calls are words filed in the database; no cut-off is given here.
# Legend:
# [1] = target: NAD(P)H dehydrogenase [quinone] 1 (Mus musculus) (UniProt Q64669); experiment: Induction of NQO1 activity in mouse Hepa-1c1c7 cells after 48 hrs; type: cell-based
# RAW264.7 [2] = experiment: Antiinflammatory activity in mouse RAW264.7 cells assessed as inhibition of IFN-gamma induced NO production after 24 hrs by Griess reaction; type: functional, cell-based
# Procedure, shortened: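 RAW 264.7 cells exposed to serial concentrations of compound together with IFN-γ (10 ng/mL) for 24 h; NO in supernatants quantified by Griess reaction. IC50 tested over 0.1 pM to 10 μM in 10-fold steps; values averaged from two separate experiments.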
# RAW264.7 [3] = experiment: Induction of HO-1 expression in mouse RAW264.7 cells at 30 nM after 6 hrs by Western blotting; type: functional, cell-based
# Procedure, shortened: (§1)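 RAW cells treated with compound for 6 h (30–300 nM range); HO-1 detected in total cell lysates by Western blot.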
# [4] = Cytotoxicity against CD-1 mouse macrophages at 10 uM; type: cell-based; conditions: macrophage
# [5] = Antiinflammatory activity in CD-1 mouse Macrophage assessed as inhibition of IFN-gamma induced NO production after 48 hrs by Griess reaction; type: functional, cell-based
# RAW264.7 [6] = experiment: Induction of HO-1 expression in mouse RAW264.7 cells at 300 nM after 6 hrs by Western blotting; type: functional, cell-based; procedure, shortened: as §1
# [7] = Mus musculus, CD-1, Macrophage, 48 h
# Sequence of NAD(P)H dehydrogenase [quinone] 1 (Mus musculus) (Q64669 whole entry): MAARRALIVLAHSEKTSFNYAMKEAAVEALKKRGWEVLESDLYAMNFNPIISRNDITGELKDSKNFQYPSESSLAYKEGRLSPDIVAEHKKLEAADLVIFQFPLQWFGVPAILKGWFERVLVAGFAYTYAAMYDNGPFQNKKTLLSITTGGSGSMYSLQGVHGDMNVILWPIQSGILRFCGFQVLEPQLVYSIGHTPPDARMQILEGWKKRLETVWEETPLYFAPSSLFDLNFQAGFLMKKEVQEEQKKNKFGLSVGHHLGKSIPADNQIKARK
SMILES,"IC50 (RAW264.7 [2]; Mus musculus, RAW264.7, 24 h)",Activity [4],further results
C=C[C@]12C=C(C#N)C(=O)C=C1[C@@]1(C)C=C(C#N)C(=O)C(C)(C)[C@@H]1CC2 (racemic),10 nM,–,CD [1]: 30 nM; Activity (RAW264.7 [3]): Active
CC1(C)C(=O)C(C#N)=C[C@]2(C)C3=CC(=O)CC[C@]3(C=O)CC[C@@H]12 (racemic),83 nM,–,–
CC1(C)C(=O)C(C#N)=C[C@]2(C)C3=CC(=O)C(C#N)=C[C@]3(C#CC#N)CC[C@@H]12 (racemic),4 nM,–,Activity (RAW264.7 [3]): Active
CC1(C)C(=O)C(C#N)=C[C@@]2(C)C3=CC(=O)CC[C@@]3(C)CC[C@H]12,–,Non-toxic,"IC50 [5, 7]: 26 nM"
CC1(C)C(=O)C(C#N)=C[C@]2(C)C3=CC(=O)CC[C@]3(C#N)CC[C@@H]12 (racemic),64 nM,–,–
CC1(C)C(=O)C(C#N)=C[C@]2(C)C3=CC(=O)CC[C@]3(C(=O)OCOCC[Si](C)(C)C)CC[C@@H]12 (racemic),150 nM,–,–
CC1(C)C(=O)C(C(=O)O)=C[C@]2(C)C3=CC(=O)C(C#N)=C[C@]3(C)CC[C@@H]12 (racemic),–,Non-toxic,"IC50 [5, 7]: > 600 nM"
CC1(C)C(=O)C(C#N)=C[C@]2(C)C3=CC(=O)C(C#N)=C[C@]3(C#Cc3nccn3COCC[Si](C)(C)C)CC[C@@H]12 (racemic),35 nM,–,Activity (RAW264.7 [3]): Active
CC[C@]12C=C(C#N)C(=O)C=C1[C@@]1(C)C=C(C#N)C(=O)C(C)(C)[C@@H]1CC2 (racemic),10 nM,–,CD [1]: 18 nM; Activity (RAW264.7 [3]): Active
CC1(C)C(=O)C(C#N)=C[C@]2(C)C3=CC(=O)C(C#N)=C[C@]3(C)CC[C@@H]12 [listing 1 of 2 here],–,–,IC50 ([5]; macrophage): 14 nM
CC[C@]12CCC(=O)C=C1[C@@]1(C)C=C(C#N)C(=O)C(C)(C)[C@@H]1CC2 (racemic),80 nM,–,–
CC1(C)C(=O)C(C#N)=C[C@]2(C)C3=CC(=O)C=C[C@]3(C)CC[C@@H]12,–,–,CD [1]: 170 nM
C#C[C@]12CCC(=O)C=C1[C@@]1(C)C=C(C#N)C(=O)C(C)(C)[C@@H]1CC2 (racemic),83 nM,–,–
CC1(C)C(=O)C(C#N)=C[C@]2(C)C3=CC(=O)C(C#N)=C[C@]3(C#N)CC[C@@H]12 (racemic),115 nM,–,–
CC1(C)C(=O)C(C#N)=C[C@]2(C)C3=CC(=O)C(C#N)=C[C@]3(C#Cc3ccccc3)CC[C@@H]12 (racemic),50 nM,–,Activity (RAW264.7 [3]): Active; Activity (RAW264.7 [6]): Active
CC1(C)C(=O)C(C#N)=C[C@]2(C)C3=CC(=O)C(C#N)=C[C@]3(C#C[Si](C)(C)C(C)(C)C)CCC12 (mixture of isomers),80 nM,–,CD [1]: 150 nM
COC[C@]12CCC(=O)C=C1[C@@]1(C)C=C(C#N)C(=O)C(C)(C)[C@@H]1CC2 (racemic),40 nM,–,–
CC1(C)C(=O)C(C#N)=C[C@]2(C)C3=CC(=O)C=C[C@]3(C)CC[C@@H]12 (racemic) [listing 1 of 2 here],–,–,CD [1]: 160 nM
COC(=O)C1=C[C@]2(C)CC[C@H]3C(C)(C)C(=O)C(C#N)=C[C@]3(C)C2=CC1=O (racemic),–,Non-toxic,–
CCC#C[C@]12C=C(C#N)C(=O)C=C1[C@@]1(C)C=C(C#N)C(=O)C(C)(C)[C@@H]1CC2 (racemic),20 nM,–,–
Cc1csc(C#C[C@]23C=C(C#N)C(=O)C=C2[C@@]2(C)C=C(C#N)C(=O)C(C)(C)[C@@H]2CC3)n1 (racemic),20 nM,–,Activity (RAW264.7 [3]): Active; Activity (RAW264.7 [6]): Active
CC1(C)C(=O)C(C#N)=C[C@]2(C)C3=CC(=O)C[C@@H](O)[C@]3(C)CC[C@@H]12 (racemic),–,Non-toxic,–
CC1(C)C(=O)C(C#N)=C[C@]2(C)C3=CC(=O)CCCC3(F)CC[C@@H]12 (mixture of isomers),360 nM,–,–
CC(C)(C)OC(=O)NC[C@]12CCC(=O)C=C1[C@@]1(C)C=C(C#N)C(=O)C(C)(C)[C@@H]1CC2 (racemic),64 nM,–,–
CC1(C)C(=O)C(C#N)=C[C@@]2(C)C3=CC(=O)C(C#N)=C[C@@]3(C)CC[C@H]12,–,Non-toxic,"CD [1]: 19 nM; IC50 [5, 7]: 1.3 nM"
C[C@@H]1C[C@H]2[C@@H]3CCC4=CC(=O)C=C[C@]4(C)[C@@]3(F)[C@@H](O)C[C@]2(C)[C@@]1(O)C(=O)CO [DEXAMETHASONE],20 nM,–,–

SMILES,"IC50 (RAW264.7 [2]; Mus musculus, RAW264.7, 24 h)",Activity [4],further results
CC1(C)C(=O)C(C#N)=C[C@]2(C)C3=CCC[C@@H](O)[C@]3(C)CC[C@@H]12 (racemic),–,Non-toxic,–
CC1(C)C(=O)C(C#N)=C[C@]2(C)C3=CC(=O)CC[C@]3(C(=O)O)CC[C@@H]12 (racemic),83 nM,–,–
CC(=O)OC[C@]12CCC(=O)C=C1[C@@]1(C)C=C(C#N)C(=O)C(C)(C)[C@@H]1CC2 (racemic),85 nM,–,–
C[C@]12CCC(=O)C=C1CC[C@@H]1[C@@H]2[C@@H](O)C[C@@]2(C)[C@H]1CC[C@]2(O)C(=O)CO [HYDROCORTISONE],61 nM,Non-toxic,"IC50 [5, 7]: 10 nM"
C#CC#C[C@]12C=C(C#N)C(=O)C=C1[C@@]1(C)C=C(C#N)C(=O)C(C)(C)[C@@H]1CC2 (racemic),3 nM,–,Activity (RAW264.7 [3]): Active; Activity (RAW264.7 [6]): Active
CC1(C)C(=O)C(C#N)=C[C@]2(C)C3=CC(=O)C(C(N)=O)=C[C@]3(C)CC[C@@H]12 (racemic),–,Non-toxic,–
CC1(C)C(=O)C(C#N)=C[C@]2(C)C3=CC(=O)C(C#N)=C[C@]3(C)CC[C@@H]12 [listing 2 of 2 here],–,–,CD [1]: 150 nM
CC1(C)C(=O)C(C#N)=C[C@]2(C)C3=CC(=O)C(C(=O)O)=C[C@]3(C)CC[C@@H]12 (racemic),–,Non-toxic,–
COC(=O)[C@]12CCC(=O)C=C1[C@@]1(C)C=C(C#N)C(=O)C(C)(C)[C@@H]1CC2 (racemic),290 nM,–,–
CC1(C)C(=O)C(C#N)=C[C@]2(C)C3=CC(=O)C(C#N)=C[C@]3(C#C[Si](C)(C)C)CC[C@@H]12 (racemic),3 nM,–,–
CC1(C)C(=O)C(C#N)=C[C@]2(C)C3=CC(=O)C(C#N)=C[C@]3(C#Cc3ncc[nH]3)CC[C@@H]12 (racemic),400 nM,–,–
CC(=O)O[C@@H]1CC(=O)C=C2[C@@]3(C)C=C(C#N)C(=O)C(C)(C)[C@@H]3CC[C@]21C (racemic),–,Non-toxic,–
CC1(C)C(=O)C(C#N)=C[C@]2(C)C3=CC(=O)CC[C@]3(CO[Si](C)(C)C(C)(C)C)CC[C@@H]12 (racemic),480 nM,–,–
CC1(C)C(=O)C(C#N)=C[C@]2(C)C3=CC(=O)CC[C@]3(CO)CC[C@@H]12 (racemic),350 nM,–,–
CC1(C)C(=O)C(C#N)=C[C@]2(C)C3=CC(=O)CC[C@]3(CN)CC[C@@H]12 (racemic),240 nM,–,–
CC1(C)C(=O)C(C#N)=C[C@]2(C)C3=CC(=O)C(C#N)=C[C@]3(C#CC(=O)O)CC[C@@H]12 (racemic),100 nM,–,CD [1]: 150 nM
CC1(C)C(=O)C(C#N)=C[C@]2(C)C3=CC(=O)CC[C@]3(C)CC[C@@H]12 (racemic),57 nM,Non-toxic,"IC50 [5, 7]: 19 nM"
CC1(C)C(=O)C(C#N)=C[C@]2(C)C3=CC(=O)C=C[C@]3(C)CC[C@@H]12 (racemic) [listing 2 of 2 here],87 nM,Non-toxic,–
CC1(C)C(=O)C(C#N)=C[C@@]2(C)C3=CC(=O)C=C[C@@]3(C)CC[C@H]12,–,Non-toxic,"CD [1]: 140 nM; IC50 [5, 7]: 58 nM"
COC(=O)[C@]12CCC(C)(C)C[C@H]1[C@H]1C(=O)C=C3[C@@]4(C)C=C(C#N)C(=O)C(C)(C)[C@@H]4CC[C@@]3(C)[C@]1(C)CC2 [BARDOXOLONE METHYL],–,Non-toxic,"IC50 [5, 7]: 0.2 nM"
CC1(C)C(=O)C(C#N)=C[C@]2(C)C3=CC(=O)C(C#N)=C[C@]3(C)CC[C@@H]12 (racemic),23 nM,Non-toxic,IC50 ([5]; macrophage): 2.1 nM
C#C[C@]12C=C(C#N)C(=O)C=C1[C@@]1(C)C=C(C#N)C(=O)C(C)(C)[C@@H]1CC2,–,–,IC50 (RAW264.7 [2]; raw264.7): 3 nM
CC1(C)C(=O)C(C#N)=C[C@]2(C)C3=CC(=O)CC[C@]3(C(N)=O)CC[C@@H]12 (racemic),> 10000 nM,–,–
CC(=O)O[C@@H]1CCC=C2[C@@]3(C)C=C(C#N)C(=O)C(C)(C)[C@@H]3CC[C@]21C (racemic),–,Non-toxic,–
CC#C[C@]12C=C(C#N)C(=O)C=C1[C@@]1(C)C=C(C#N)C(=O)C(C)(C)[C@@H]1CC2 (racemic),5 nM,–,CD [1]: 7.5 nM
COC(=O)C1=C[C@]2(C)C3=CC(=O)C(C#N)=C[C@]3(C)CC[C@H]2C(C)(C)C1=O (racemic),–,Non-toxic,"IC50 [5, 7]: > 60 nM"
